TRPC4 agonist – activators of mouse TRPC4 channel, primary screen, Fluo4 calcium, HEK293 TRPC4beta/mu-opioid cells; 310,000 compounds, 0.49% hits; AID 2237, 2010; Fluo4 calcium fluorescence; active compounds read high; B-score at 10 µM; Short transient receptor potential channel 4 (Mus musculus), Q9QUQ5;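 active = B-score above 5 SD of library B-scores, and initial fluorescence ratio not above library mean plus 5 SD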;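 note: positive B-score marks a calcium rise read as TRPC4 activation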
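System – HEK293 cells stably co-expressing mouse TRPC4beta and mu-opioid receptor · Signal – Fluo4 calcium-sensitive dye fluorescence, kinetic, 1 Hz baseline · Benchmarks – buffer (low) and maximal DAMGO (high) · Read-out – B score of integrated fluorescence ratio per well · Incubation – dye loading 45 min room temperature, 110 s kinetic read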
TRPC6 inh – mouse TRPC6 channel inhibitors, primary screen, cell-based, HEK293, membrane potential dye | Short transient receptor potential channel 6 (Mus musculus), Q61143 | ACh-evoked depolarization; active compounds read low | B-score at 10 µM | 310,000 compounds, 1.1% hits | AID 2553, 2010;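 active = B-score under library mean minus 3 SD, initial fluorescence not abnormally high, positive integrated signal ratio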;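 note: B-score derived from integrated fluorescence ratio over the kinetic read; more negative B-score means stronger inhibition of depolarization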
Target sequence (Q61143 whole entry, looked up): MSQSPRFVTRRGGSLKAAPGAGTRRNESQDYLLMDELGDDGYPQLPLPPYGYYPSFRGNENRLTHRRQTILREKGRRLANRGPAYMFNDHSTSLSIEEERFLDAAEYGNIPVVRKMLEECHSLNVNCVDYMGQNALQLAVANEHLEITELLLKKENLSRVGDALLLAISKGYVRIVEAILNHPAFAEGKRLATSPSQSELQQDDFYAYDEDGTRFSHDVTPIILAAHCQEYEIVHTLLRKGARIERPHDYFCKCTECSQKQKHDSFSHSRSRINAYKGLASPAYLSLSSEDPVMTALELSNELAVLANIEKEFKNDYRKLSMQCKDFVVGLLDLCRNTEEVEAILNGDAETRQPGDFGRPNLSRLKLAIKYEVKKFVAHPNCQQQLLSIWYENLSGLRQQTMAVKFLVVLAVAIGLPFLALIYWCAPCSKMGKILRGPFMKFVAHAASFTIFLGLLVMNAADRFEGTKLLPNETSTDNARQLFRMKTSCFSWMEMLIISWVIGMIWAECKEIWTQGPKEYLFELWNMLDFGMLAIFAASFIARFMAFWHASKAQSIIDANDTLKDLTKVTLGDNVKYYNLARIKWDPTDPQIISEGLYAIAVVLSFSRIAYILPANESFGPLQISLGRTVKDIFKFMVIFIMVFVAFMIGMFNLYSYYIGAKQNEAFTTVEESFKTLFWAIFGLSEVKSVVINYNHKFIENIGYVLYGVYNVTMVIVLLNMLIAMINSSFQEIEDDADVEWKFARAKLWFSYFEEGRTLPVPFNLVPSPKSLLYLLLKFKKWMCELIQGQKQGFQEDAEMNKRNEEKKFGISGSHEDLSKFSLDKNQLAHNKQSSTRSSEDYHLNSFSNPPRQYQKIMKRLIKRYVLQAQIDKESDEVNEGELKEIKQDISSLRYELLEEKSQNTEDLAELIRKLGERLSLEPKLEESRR
DSG3 Ab inh – inhibitors of pemphigus antibody binding to DSG3, primary screen, biochemical, bead-based, flow cytometry, scFv-GFP | Desmoglein-3 (Homo sapiens), P32926 | DSG3-coupled beads, scFv-anti-DSG3-GFP binding; active compounds read low | binding (percent of control), % at 10 µM | 310,000 compounds, 0.48% hits | AID 588358, 2011;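 active = binding more than 3 SD below its plate's average and above zero; inconclusive = below that plate limit but binding exactly zero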;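 note: hits lower antibody fragment binding to DSG3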
TRPC4 PAM – positive allosteric modulators of TRPC4, primary screen, cell-based, mouse TRPC4beta, HEK293 mu-opioid, Fluo-4 calcium | DAMGO EC20, Fluo-4 Ca2+ flux; active compounds read high | B-score at 10 µM | 310,000 compounds, 0.42% hits;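 active = B-score of calcium response area above 5 SD of library B-scores, with initial fluorescence ratio within 5 SD of library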;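 note: B-score of integrated fluorescence ratio over time as area under calcium response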
TRPC4 inh – inhibitors of mouse TRPC4 channel, primary screen, Fluo4 calcium, HEK293 TRPC4beta/mu-opioid cells. Short transient receptor potential channel 4 (Mus musculus), Q9QUQ5. DAMGO-evoked Fluo4 calcium flux; active compounds read low. B-score at 10 µM. 300,000 compounds, 0.39% hits. AID 2247, 2010;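 active = B-score over 3 SD under the library average, no early fluorescence shift, positive overall ratio signal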
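System: stable TRPC4beta/mu-opioid receptor HEK293 cells; Dosing: single-point compound dosing; Measured by: Fluo4 Ca2+ flux fluorescence; Read-out basis: per-well B score of integrated baseline-normalized Fluo4 ratio.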
TRPC6 act – mouse TRPC6 channel activators, primary screen, cell-based, HEK293, membrane potential dye | Short transient receptor potential channel 6 (Mus musculus), Q61143 | HEK293-TRPC6 membrane potential dye fluorescence; active compounds read high | B-score at 10 µM | 310,000 compounds, 0.13% hits;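 active = B-score of the integrated fluorescence ratio above library mean plus 3 SD, and starting fluorescence ratio within library mean plus 5 SD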;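 note: higher score means more depolarization so channel activation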
Active calls of the source: *; i = inactive; ? = inconclusive; · = no result shown. Most compounds without a hit are left out; they make up all but 2.5% or so of the library.

SMILES	TRPC4 agonist	TRPC6 inh	DSG3 Ab inh	TRPC4 PAM	TRPC4 inh	TRPC6 act
c1ccc(Nc2nc(N3CCNCC3)nc(N3CCOCC3)n2)cc1	65*	i	102	i	i	i
CCOc1cc(N2CCOCC2)c(OCC)cc1NC(=O)c1ccc2ccccc2n1	i	i	104	11*	i	i
CCCCOc1ccc(C(C)NC(=O)CCS(=O)(=O)Cc2ccccc2Cl)cc1 (configuration not stated)	i	i	13*	i	i	i
Cc1cccc(NC(=O)CS(=O)(=O)Cc2ccccc2)n1	53*	i	96	i	i	i
CSCC[C@H](NC(=O)N1CCn2c1nc1ccccc12)C(=O)NCc1ccc(F)cc1	i	i	·	20*	i	i
COC(=O)c1sc(-c2ccc(C(C)(C)C)cc2)cc1NC(=O)c1ccccc1C(=O)O	i	i	·	12*	i	i
CN(C)CCCCOc1cccc(Br)c1	i	i	102	20*	i	i
CCOC(=O)N1CCN(C(=O)c2ccc3oc(CCCc4ccccc4)nc3c2)CC1	i	i	112	i	i	i
CCOc1ccc(NC(=O)c2cc(S(=O)(=O)N3CCCCC3)c[nH]2)cc1	i	i	80*	i	i	i
COC(CNC(=O)c1ccc2c(c1)ncn2-c1cccc(F)c1)OC	i	i	104	i	i	i
COc1ccc(NC(=O)c2ccc3c(c2)C(=O)N(Cc2ccncc2)C3=O)cc1S(N)(=O)=O	·	·	69*	·	·	·
Nc1nc2ccccc2n1CCOc1ccc(Br)cc1	i	i	132	i	i	i
C[C@@H](NC(=O)c1nc[nH]c1C(=O)NCc1ccccc1)c1ccccc1	·	·	105	·	·	·
CC(C)n1c(-c2ccc(N(C)C)cc2)nc2ccccc21	·	·	102	·	·	·
CCN1CCN(c2ccc(S(=O)(=O)N3CCCCC3)cc2NC(=O)c2cccc(OC(F)F)c2)CC1	i	i	104	19*	i	i
O=C(CCCCn1c(=O)c2ccccc2n(Cc2ccccc2F)c1=O)NC1CCN(Cc2ccccc2)CC1	i	i	113	12*	i	i
CCOC(=O)c1sc2nc3c(SCCC(=O)O)cc(C(=O)c4cc(OC)ccc4O)cn3c(=O)c2c1C	i	i	55*	i	i	i
Cc1ccc(-n2c3c(cc(C(=O)NCc4ccco4)c2=O)C(=O)CCC3)cc1	i	i	87	i	i	i
CC(=O)c1ccccc1OCC(O)CN1CCN(CCN2C(=O)c3cccc4cccc(c34)C2=O)CC1 (configuration not stated)	i	i	109	i	i	i
Cc1cc(OCC(=O)NNC(=S)NC(=O)c2ccc(Br)o2)ccc1Cl	i	i	102	16*	i	i
CCOc1ccc(S(=O)(=O)N2CCCCC2)cc1NC(=O)Cc1ccc(OC)cc1	·	·	98	·	·	·
O=C(CCCCCCN1C(=O)c2ccccc2C1=O)NC1CCCCC1	i	i	-5.7*	i	i	i
O=C(N/C(=C\c1ccco1)C(=O)N1CCCC1CO)c1ccccc1 (configuration not stated)	i	i	107	i	i	i
CC(C)Cc1ccc(CN2CCCC(NC(=O)Cn3cnnn3)C2)cc1 (configuration not stated)	i	i	102	i	i	i
COc1ccc2c(c1)[nH]c1c(N3CCN(Cc4ccc5c(c4)OCO5)CC3)ncnc12	i	i	100	i	i	i
